{"source": "ChEMBL document CHEMBL3877288", "about": "“Identification and biochemical characterization of DC07090 as a novel potent small molecule inhibitor against human enterovirus 71 3C protease by structure-based virtual screening” (Eur J Med Chem, 2016)", "key": {"Enterovirus A71 [1]": {"test_system": "Enterovirus A71", "assay": "Antiviral activity against EV71 infected in human RD cells assessed as protection against virus-induced cytopathic effect after 48 hrs by MTS assay", "format": "functional, cell-based", "settings": "Enterovirus A"}, "Enterovirus A71 [2]": {"test_system": "Enterovirus A71", "assay": "Inhibition of recombinant N-terminal 6His-tagged EV71 3C protease expressed in Escherichia coli Rosetta using substrate Dabcyl-RTATVQGPSLDFE-Edans at 50 uM after 30 mins by fluorescence assay", "procedure,_shortened": "(§1)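 Preincubated with compound in DMSO for 30 min at 30 °C. Ex 340/Em 500 nm; initial velocity over the first 600 s. Inhibition relative to DMSO control; mean of three experiments. IC50 from serial dilutions.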"}, "Enterovirus A71 [3]": {"test_system": "Enterovirus A71", "assay": "Antiviral activity against EV71 infected in human RD cells assessed as reduction in viral plaque formation after 1 hr by crystal violet staining method", "format": "functional, cell-based", "settings": "Enterovirus A"}, "[4]": {"assay": "Inhibition of recombinant N-terminal 6His-tagged EV71 3C protease expressed in Escherichia coli Rosetta using substrate Dabcyl-RTATVQGPSLDFE-Edans preincubated for 30 mins followed by substrate addition", "parameters": "species or system Enterovirus A71", "procedure,_shortened": "as §1"}, "Enterovirus A71 [5]": {"test_system": "Enterovirus A71", "assay": "Antiviral activity against EV71 infected in human RD cells assessed as protection against virus infection after 72 hrs by MTS assay", "format": "functional, cell-based", "settings": "Enterovirus A"}, "Coxsackievirus": {"test_system": "Coxsackievirus", "assay": "Antiviral activity against Coxsackievirus A16 assessed as reduction in viral replication after 72 hrs by CellTiter-glo luminescent cell viability assay", "format": "functional", "settings": "A16, 72 h", "procedure,_shortened": "(§2)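 RD cells seeded at 1 × 10^4/mL in DMEM with 10% FBS and antibiotics, grown 24 h at 37 °C, 5% CO2. Virus (EV71 50 TCID50; CVA16 100 TCID50) mixed with serial compound dilutions, added to cells and held 72 h at 37 °C. Protection read by CellTiter-Glo luminescence. EC50 is the concentration cutting virus-induced cell death by 50% versus virus control. Triplicate, run at least twice.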"}, "Enterovirus A71 [6]": {"test_system": "Enterovirus A71", "assay": "Antiviral activity against EV71 assessed as reduction in viral replication after 72 hrs by CellTiter-glo luminescent cell viability assay", "format": "functional", "settings": "Enterovirus A", "procedure,_shortened": "as §2"}, "Enterovirus A71 [7]": {"test_system": "Enterovirus A71", "assay": "Antiviral activity against EV71 infected in African green monkey Vero cells after 48 hrs by plaque assay", "format": "functional, cell-based", "settings": "Enterovirus A"}, "[8]": {"assay": "Cytotoxicity against African green monkey Vero cells after 48 hrs by MTT assay", "format": "toxicity, cell-based", "settings": "chlorocebus sabaeus"}, "[9]": {"assay": "Binding affinity to recombinant N-terminal 6His-tagged EV71 3C protease expressed in Escherichia coli Rosetta by surface plasmon resonance assay", "parameters": "species or system Enterovirus A71", "procedure,_shortened": "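Compound concentrations in HBS-EP were injected at 30 µL/min for 60 s, with 120 s dissociation, on a Biacore 3000. Kd fitted with a 1:1 Langmuir model.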"}, "[10]": {"assay": "(§3) Binding affinity to recombinant N-terminal 6His-tagged EV71 3C protease expressed in Escherichia coli Rosetta after 1 hr by intrinsic fluorescence quenching assay", "parameters": "species or system Enterovirus A71", "procedure,_shortened": "(§4)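 Compound dilutions were mixed with 2 µM 3Cpro (wild type or mutants) for 1 h on ice, then held 5 min in the dark in a 1 cm quartz cell. Trp emission spectra recorded from 300 to 400 nm at 25 °C, with maximum at 340 nm. Kd derived from dose-dependent quenching.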"}, "Enterovirus A71 [11]": {"test_system": "Enterovirus A71", "assay": "as §3", "procedure,_shortened": "as §4"}, "[12]": {"assay": "Competitive inhibition of recombinant N-terminal 6His-tagged EV71 3C protease expressed in Escherichia coli Rosetta using substrate Dabcyl-RTATVQGPSLDFE-Edans by Dixon plot", "parameters": "species or system Enterovirus A71", "procedure,_shortened": "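Same fluorogenic 3Cpro activity assay (8 µM enzyme, 30 min preincubation at 30 °C, Ex 340/Em 500 nm, initial rates) run at inhibitor 0–20 µM and substrate 40–150 µM. Mechanism assigned from Lineweaver–Burk plots; Ki obtained from Dixon plots.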"}, "[13]": {"assay": "Cytotoxicity against human RD cells after 48 hrs by CellTiter-glo luminescent cell viability assay", "format": "toxicity, cell-based", "procedure,_shortened": "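RD cells plated at 1 × 10^3 per well in DMEM with 10% FBS and antibiotics, cultured overnight at 37 °C, 5% CO2. Compound added at 0–200 µM (final) for 48 h at 37 °C. CellTiter-Glo luminescence read. Inhibition = 1 − RLU(treated)/RLU(cell control) × 100%. CC50 obtained by regression analysis.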"}, "[14]": {"assay": "Binding affinity to EV71 3C protease A144S mutant after 1 hr by intrinsic fluorescence quenching assay", "parameters": "species or system Enterovirus A71"}, "[15]": {"assay": "Inhibition of EV71 3C protease A144S mutant using substrate Dabcyl-RTATVQGPSLDFE-Edans preincubated for 30 mins followed by substrate addition by fluorescence assay", "parameters": "species or system Enterovirus A71"}, "[16]": {"assay": "Binding affinity to EV71 3C protease F25A mutant after 1 hr by intrinsic fluorescence quenching assay", "parameters": "species or system Enterovirus A71"}, "Enterovirus A71 [17]": {"test_system": "Enterovirus A71", "assay": "Inhibition of EV71 3C protease F25A mutant using substrate Dabcyl-RTATVQGPSLDFE-Edans at 0.1 to 10 uM preincubated for 30 mins followed by substrate addition by fluorescence assay"}, "[18]": {"assay": "Inhibition of EV71 3C protease F25W mutant using substrate Dabcyl-RTATVQGPSLDFE-Edans at 0.1 to 10 uM preincubated for 30 mins followed by substrate addition by fluorescence assay", "parameters": "species or system Enterovirus A71"}, "[19]": {"assay": "Binding affinity to EV71 3C protease F25W mutant after 1 hr by intrinsic fluorescence quenching assay", "parameters": "species or system Enterovirus A71"}, "Enterovirus A71 [20]": {"test_system": "Enterovirus A71", "assay": "Ratio of IC50 for recombinant N-terminal 6His-tagged EV71 3C protease to IC50 for EV71 3C protease A144S mutant"}, "Enterovirus A71 [21]": {"test_system": "Enterovirus A71", "assay": "Ratio of IC50 for recombinant N-terminal 6His-tagged EV71 3C protease to IC50 for EV71 3C protease F25W mutant"}}, "note": "Activity calls are given as the source filed them. The rule behind the calls is not given here.", "data": [{"smiles": "O=c1cc(-c2ccc(O)c(O)c2)oc2cc(O[C@@H]3O[C@H](CO)[C@@H](O)[C@H](O)[C@H]3O)cc(O)c12", "note": "[GALUTEOLIN]", "values": [{"measurement": "EC50", "setting": "Enterovirus A71 [1]", "result": 430, "unit": "µM"}]}, {"smiles": "Cc1cccc(CNc2ccc(-c3nc4ncccc4o3)cc2Cl)n1", "values": [{"measurement": "inhibition", "setting": "Enterovirus A71 [2]", "result": 34.7, "unit": "%"}]}, {"smiles": "Cc1ccc2oc(-c3ccc(NCc4ccccn4)c(F)c3)nc2n1", "values": [{"measurement": "inhibition", "setting": "Enterovirus A71 [2]", "result": 6.72, "unit": "%"}]}, {"smiles": "Cc1ccc2oc(-c3ccc(NCc4ccccn4)cc3)nc2n1", "values": [{"measurement": "inhibition", "setting": "Enterovirus A71 [2]", "result": 19.2, "unit": "%"}]}, {"smiles": "C[C@@H]1O[C@@H](OC[C@H]2O[C@@H](Oc3c(-c4ccc(O)c(O)c4)oc4cc(O)cc(O)c4c3=O)[C@H](O)[C@@H](O)[C@@H]2O)[C@H](O)[C@H](O)[C@H]1O", "note": "[RUTIN]", "values": [{"measurement": "EC50", "setting": "Enterovirus A71 [3]", "result": 110, "unit": "µM"}]}, {"smiles": "Cc1cccc(CNc2ccc(Cc3nc4ncccc4o3)cc2)n1", "values": [{"measurement": "IC50", "setting": "[4]", "result": 31.6, "unit": "µM"}, {"measurement": "inhibition", "setting": "Enterovirus A71 [2]", "result": 60, "unit": "%"}]}, {"smiles": "Cc1cccc(CNc2ccc(-c3nc4nc(C)ccc4o3)cc2)n1", "values": [{"measurement": "inhibition", "setting": "Enterovirus A71 [2]", "result": "< 5", "unit": "%"}]}, {"smiles": "O=c1cc(-c2ccccc2)oc2cc(O)cc(O)c12", "note": "[CHRYSIN]", "values": [{"measurement": "EC50", "setting": "Enterovirus A71 [5]", "result": 15.9, "unit": "µM"}]}, {"smiles": "Cc1cccc(CNc2ccc(-c3nc4nc(C)ccc4o3)cc2Cl)n1", "values": [{"measurement": "inhibition", "setting": "Enterovirus A71 [2]", "result": 18.6, "unit": "%"}]}, {"smiles": "Cc1cccc(CNc2ccc(-c3nc4nc(C)ccc4o3)cc2F)n1", "values": [{"measurement": "inhibition", "setting": "Enterovirus A71 [2]", "result": "< 5", "unit": "%"}]}, {"smiles": "Fc1cc(-c2nc3ncccc3o2)ccc1NCc1ccccn1", "values": [{"measurement": "inhibition", "setting": "Enterovirus A71 [2]", "result": "< 5", "unit": "%"}]}, {"smiles": "Cc1ccc2oc(Cc3ccc(NCc4ccccn4)cc3)nc2n1", "values": [{"measurement": "inhibition", "setting": "Enterovirus A71 [2]", "result": 11.9, "unit": "%"}]}, {"smiles": "c1ccc(CNc2ccc(Cc3nc4ncccc4o3)cc2)nc1", "values": [{"measurement": "IC50", "setting": "[4]", "result": 48, "unit": "µM"}, {"measurement": "inhibition", "setting": "Enterovirus A71 [2]", "result": 73.7, "unit": "%"}]}, {"smiles": "O=c1c(O)c(-c2ccc(O)c(O)c2)oc2cc(O)ccc12", "note": "[FISETIN]", "values": [{"measurement": "EC50", "setting": "Enterovirus A71 [3]", "result": 84.5, "unit": "µM"}]}, {"smiles": "CCOC(=O)/C=C/[C@H](C[C@@H]1CCNC1=O)NC(=O)[C@@H](CC(=O)[C@@H](NC(=O)c1cc(C)on1)C(C)C)Cc1ccc(F)cc1", "note": "[RUPINTRIVIR]", "values": [{"measurement": "IC50", "setting": "[4]", "result": 2.62, "unit": "µM"}, {"measurement": "inhibition", "setting": "Enterovirus A71 [2]", "result": 104, "unit": "%"}, {"measurement": "EC50", "setting": "Coxsackievirus", "result": 0.00565, "unit": "µM"}]}, {"smiles": "Clc1cc(-c2nc3ncccc3o2)ccc1NCc1ccccn1", "values": [{"measurement": "inhibition", "setting": "Enterovirus A71 [2]", "result": 6.65, "unit": "%"}]}, {"smiles": "Cc1cccc(CNc2ccc(-c3nc4ncccc4o3)cc2)n1", "values": [{"measurement": "IC50", "setting": "[4]", "result": 40.1, "unit": "µM"}, {"measurement": "inhibition", "setting": "Enterovirus A71 [2]", "result": 68.1, "unit": "%"}]}, {"smiles": "COc1cc(-c2cc(=O)c3c(O)cc(OP(=O)(OC(C)C)OC(C)C)cc3o2)cc(OC)c1O", "values": [{"measurement": "EC50", "setting": "Enterovirus A71 [5]", "result": 9.06, "unit": "µM"}]}, {"smiles": "Cc1cccc(CNc2ccc(Cc3nc4nc(C)ccc4o3)cc2)n1", "values": [{"measurement": "inhibition", "setting": "Enterovirus A71 [2]", "result": 7.42, "unit": "%"}]}, {"smiles": "Cc1ccc2oc(-c3ccc(NCc4ccccn4)c(Cl)c3)nc2n1", "values": [{"measurement": "inhibition", "setting": "Enterovirus A71 [2]", "result": 6.96, "unit": "%"}]}, {"smiles": "Cc1cccc(CNc2ccc(-c3nc4ncccc4o3)cc2F)n1", "values": [{"measurement": "inhibition", "setting": "Enterovirus A71 [2]", "result": 19.2, "unit": "%"}]}, {"smiles": "C#C[C@@]1(O)[C@H](O)[C@@H](CO)O[C@H]1n1ccc2c(N)ncnc21", "values": [{"measurement": "EC50", "setting": "Enterovirus A71 [6]", "result": 0.17, "unit": "µM"}, {"measurement": "EC50", "setting": "Enterovirus A71 [7]", "result": 670, "unit": "nM"}, {"measurement": "CC50 at 48 h", "setting": "[8]", "result": 120, "unit": "µM"}]}, {"smiles": "c1ccc(CNc2ccc(-c3nc4ncccc4o3)cc2)nc1", "values": [{"measurement": "IC50", "setting": "[4]", "result": 21.7, "unit": "µM"}, {"measurement": "Kd", "setting": "[9]", "result": 16.5, "unit": "µM"}, {"measurement": "Kd", "setting": "[10]", "result": 13.4, "unit": "µM"}, {"measurement": "Activity", "setting": "Enterovirus A71 [11]", "result": "Dose-dependent effect"}, {"measurement": "Ki", "setting": "[12]", "result": 23.3, "unit": "µM"}, {"measurement": "inhibition", "setting": "Enterovirus A71 [2]", "result": 80.2, "unit": "%"}, {"measurement": "EC50", "setting": "Enterovirus A71 [6]", "result": 22.1, "unit": "µM"}, {"measurement": "EC50", "setting": "Coxsackievirus", "result": 27.8, "unit": "µM"}, {"measurement": "CC50 at 48 h", "setting": "[13]", "result": "> 200", "unit": "µM"}, {"measurement": "Kd", "setting": "[14]", "result": 6.37, "unit": "µM"}, {"measurement": "IC50", "setting": "[15]", "result": 9.73, "unit": "µM"}, {"measurement": "Kd", "setting": "[16]", "result": 25, "unit": "µM"}, {"measurement": "inhibition", "setting": "Enterovirus A71 [17]", "result": "Active"}, {"measurement": "IC50", "setting": "[18]", "result": 2280, "unit": "nM"}, {"measurement": "Kd", "setting": "[19]", "result": 12.1, "unit": "µM"}, {"measurement": "Ratio IC50", "setting": "Enterovirus A71 [20]", "result": 2.2}, {"measurement": "Ratio IC50", "setting": "Enterovirus A71 [21]", "result": 9.5}]}]}
